Data on seven molecules can be found in publication PMC7880169 (Medicinal chemistry research : an international journal for …, 2020).

Where two headings read alike, the source gives them in different places. A value given as a limit tells only on which side of the number the result lay.

In general, Ki refers to a measure of affinity in units of concentration, obtained from inhibition or displacement. For orientation: microsomal CLint means the rate of metabolic loss divided by the concentration. A lower microsomal CLint goes with greater metabolic stability.

Series [1] has as its target T1, σ1R (Cavia porcellus, UniProt Q60492). In words: σ1R radioligand binding with [3H]. Also on record: species or system guinea pig. To be noted: for Ki σ2R /Ki σ1R: selectivity ratio σ2R over σ1R. Put shortly: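 Membranes from frozen whole guinea pig brain. Each tube held 3 nmol/L [3H](+)-pentazocine (28 Ci/mmol) and 8.0 mg tissue.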
A short description of series [2]: In vitro microsomal stability in RLMs. Format: in vitro ADME, rat. Particulars: for microsomal CLint at 1 μM: rat, rat liver microsomes, pH 7.4. Put shortly: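 Test compound at 1 μM (spiked from 200 μM stock) in 50 mM phosphate buffer pH 7.4 with 1 mg protein/mL rat liver microsomes and 3 mM MgCl2. Mixture pre-incubated 5 min at 37 ± 0.5 °C, then started with NADPH (1 mM final) and shaken for 30 min. Aliquots taken at 0, 5, 10, 15, 20 and 30 min, quenched in ice-cold acetonitrile with internal standard, filtered and analysed by LC-MS/MS. Controls: verapamil (positive) and no-NADPH mixture (negative).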

A short description of series [3]: Metabolic soft spot identification of 12 in RLMs. Format: in vitro ADME, rat. To be noted: RLMs with NADPH. Put shortly: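 Test compound at 10 μM in 50 mM phosphate buffer pH 7.4 with 1 mg protein/mL rat liver microsomes, pre-incubated 5 min at 37 ± 0.5 °C with shaking. Reaction started with NADPH (1 mM final). Samples taken at 0 min (control) and 10 min, mixed with an equal volume of ice-cold acetonitrile, vortexed 2 min and centrifuged at 10,000 g for 5 min. Supernatant analysed by LC-HRMS on a QToF.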

For series [4], the target named is T1, σ1R. To be noted: selectivity ratio; ref Yous et al. 2005; cited from earlier work.
The target in the next series is σ2R. To be noted: read-out: Ki (nM ± SEM) σ2R; ref Yous et al. 2005; cited from earlier work.

T1 sequence (Q60492 whole entry): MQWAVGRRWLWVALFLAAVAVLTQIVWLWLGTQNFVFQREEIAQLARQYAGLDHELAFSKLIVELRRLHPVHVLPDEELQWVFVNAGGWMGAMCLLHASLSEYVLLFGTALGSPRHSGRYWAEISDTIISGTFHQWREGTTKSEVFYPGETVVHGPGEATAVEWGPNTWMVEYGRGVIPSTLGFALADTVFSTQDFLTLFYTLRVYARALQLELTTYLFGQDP

Turning to `O=c1sc2ccccc2n1CCNC12CC3CC(CC(C3)C1)C2` [Compound 7, 3-{2-[(Adamantan-1-yl)amino]ethyl}benzo[d]thiazol-2(3H)-one], at σ1R [1], affinity was put at a Ki of 131 ± 9.94 nM and the “Ki σ2R /Ki σ1R” value amounted to 0.5. This molecule showed a microsomal CLint at 1 μM in series [2] of 460 µL/min/mg.
The like results for `CCC(=O)c1ccc2c(c1)sc(=O)n2CCNC12CC3CC(CC(C3)C1)C2` [Compound 8, 3-{2-[(Adamantan-1-yl)amino]ethyl}−6-propionylbenzo[d]thiazol-2(3H)-one] were, in that order, 11.2 ± 1.26 nM, 6.3 and 160 µL/min/mg.
The like results for `CCCc1ccc2c(c1)sc(=O)n2CCNC12CC3CC(CC(C3)C1)C2` [Compound 9, 3-{2-[(Adamantan-1-yl)amino]ethyl}−6-propylbenzo[d]thiazol-2(3H)-one] were, in that order, 11.2 ± 0.68 nM, 6.2 and 280 µL/min/mg.
As to `CN(CCn1c(=O)sc2ccccc21)C12CC3CC(CC(C3)C1)C2` [Compound 10, 3-{2-[(Adamantan-1-yl)(methyl)amino]ethyl}benzo[d]thiazol-2(3H)-one], at σ1R [1], the Ki was 12.9 ± 1.8 nM and the “Ki σ2R /Ki σ1R” value was determined as 6.6. For the same molecule, the microsomal CLint at 1 μM in series [2] was determined as 650 µL/min/mg.
The like results for `CCC(=O)c1ccc2c(c1)sc(=O)n2CCN(C)C12CC3CC(CC(C3)C1)C2` [Compound 11, 3-{2-[(Adamantan-1-yl)(methyl)amino]ethyl}−6-propionylbenzo[d]thiazol-2(3H)-one] were, in that order, 12.9 ± 1.84 nM, 8.7 and 560 µL/min/mg.
With `CCCc1ccc2c(c1)sc(=O)n2CCN(C)C12CC3CC(CC(C3)C1)C2` [Compound 12, 3-{2-[(Adamantan-1-yl)(methyl)amino]ethyl}−6-propylbenzo[d]thiazol-2(3H)-one], on σ1R [1], the affinity, expressed as Ki, was 7.2 ± 0.88 nM and the “Ki σ2R /Ki σ1R” value amounted to 61. Further, in series [2], the intrinsic metabolic clearance (microsomal CLint) at 1 μM was found to be 370 µL/min/mg. Besides, the “remaining unmodified at the end of 10 min incubation” value in series [3] is reported as “ca. 6%”.
On to `CCCc1ccc2c(c1)sc(=O)n2CCN1CCCCCC1` [SN56, 3-[2-(azepan-1-yl)ethyl]-6-propylbenzo[d]thiazol-2(3H)-one, reference compound], for which the “t1/2 (in vitro hepatic microsomal half-life)” value in series [2] (RLMs 1 mg protein/mL, 1 μM compound, NADPH, 37 °C) turned out to be 58.8 s. Also, in series [2], the microsomal CLint at 1 μM was found to be 710 µL/min/mg. Moreover, the “Ki σ2R /Ki σ1R” value at σ1R [4] is recorded as more than 1000. On σ2R, the Ki was more than 1000 nM.
